This passage reports Ki results from ChEMBL document CHEMBL3352003, “Sulfonamides with Potent Inhibitory Action and Selectivity against the α-Carbonic Anhydrase from Vibrio cholerae” (ACS Med Chem Lett, 2014).

pKi: −log10 of the molar value.

The test in a line: Inhibition of Vibrio cholerae cytosolic carbonic anhydrase by stopped flow CO2 hydration assay. The method in brief: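 Stopped-flow measurement of the enzyme-catalysed CO2 hydration activity; inhibition is reported as KI (nM).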
By pKi is commonly meant the Ki on a negative log10 scale, so that one unit is a factor of ten. As for `CC(=O)NC(CCCCNC(=O)OC(C)(C)C)C(=O)Nc1cccc(S(N)(=O)=O)c1` (stereo unspecified), the pKi is 8.06.
The value for `CC(C)(C)OC(=O)NCCCC(=O)NCc1ccc(S(N)(=O)=O)cc1` was 8.21; that for `CC(C)(C)OC(=O)NCCCC(=O)NCCc1ccc(S(N)(=O)=O)cc1` was 6.52; that for `NCCCC(=O)NCc1ccc(S(N)(=O)=O)cc1` was 7.19.
`NCCCC(=O)NCCc1ccc(S(N)(=O)=O)cc1` gave a negative-log Ki (pKi) of 7.11. This pKi and that of the molecule before are within 0.2 log units of each other.
In the case of `CC(C)(C)OC(=O)/N=C(\NCCCC(=O)NCc1ccc(S(N)(=O)=O)cc1)NC(=O)OC(C)(C)C` it was 8.24; in that of `CC(C)(C)OC(=O)/N=C(\NCCCC(=O)NCCc1ccc(S(N)(=O)=O)cc1)NC(=O)OC(C)(C)C`, 7.02; in that of `N=C(N)NCCCC(=O)NCc1ccc(S(N)(=O)=O)cc1`, 8.19.
The value for `N=C(N)NCCCC(=O)NCCc1ccc(S(N)(=O)=O)cc1` was 7.54; that for `CC(=O)NC(CCCCNC(=O)OC(C)(C)C)C(=O)NCc1ccc(S(N)(=O)=O)cc1` (stereo unspecified) was 8.05; that for `CC(=O)NC(CCCCNC(=O)OC(C)(C)C)C(=O)NCCc1ccc(S(N)(=O)=O)cc1` (stereo unspecified) was 7.12.
For `CC(=O)NC(CCCCN)C(=O)NCc1ccc(S(N)(=O)=O)cc1` (stereo unspecified), the pKi is 7.54.
The molecule `CC(=O)NC(CCCCN)C(=O)NCCc1ccc(S(N)(=O)=O)cc1` (stereo unspecified) gave a pKi of 7.18.
In the case of `CC(=O)NC(CCCCN/C(=N/C(=O)OC(C)(C)C)NC(=O)OC(C)(C)C)C(=O)NCc1ccc(S(N)(=O)=O)cc1` (stereo unspecified) it was 8.04; in that of `CC(=O)NC(CCCCN/C(=N/C(=O)OC(C)(C)C)NC(=O)OC(C)(C)C)C(=O)NCCc1ccc(S(N)(=O)=O)cc1` (stereo unspecified), 8.03; in that of `CC(=O)NC(CCCCNC(=N)N)C(=O)NCc1ccc(S(N)(=O)=O)cc1` (stereo unspecified), 8.06.
In the case of `CC(=O)NC(CCCCNC(=N)N)C(=O)NCCc1ccc(S(N)(=O)=O)cc1` (stereo unspecified) it was 7.43; in that of `CC(C)(C)OC(=O)NCCCC(=O)Nc1cccc(S(N)(=O)=O)c1`, 8.12.
In the case of `CC(C)(C)OC(=O)NCCCC(=O)Nc1ccc(S(N)(=O)=O)cc1` it was 8.16; in that of `COC(=O)C(CCCCNC(=O)OCc1ccccc1)NC(=O)c1ccc(S(N)(=O)=O)cc1` (stereo unspecified), 8.21; in that of `CC(=O)Nc1nnc(S(N)(=O)=O)s1` [ACETAZOLAMIDE], […].
